The text below walks through data of the array DNA melting data of Ke et al. (doi:10.1101/2024.01.08.574731).

A short description of data set [1]: folding enthalpy; higher = less favourable; fluorescence melt of hairpins on a sequencing array, two-state fit. The note with it: sodium 0.088 M. The gist of the method:
(§1)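 With Cy3 and quencher oligos annealed, library hairpins on a sequenced MiSeq flow cell were imaged for Cy3 fluorescence in 50 mM Na-HEPES pH 8.0, 25 mM NaCl, in 2.5 °C steps up to 60 °C. Melting temperature and folding enthalpy were derived from bootstrapped two-state fits of signals normalised to pre-quench Cy3 and to control constructs. Four replicates were combined by inverse variance, with fitted temperatures raised by 9.35 °C to match UV melts.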

Data set [2] in a line: melting temperature; fluorescence melt of hairpins on a sequencing array, two-state fit, raised by 9.35 °C to match UV melts. Particulars: sodium 0.088 M. In outline:
as §1

Turning to GGAATTCCGAAAGGATCC (((..(((....)))))), in data set [1], the folding enthalpy was -10.9 kcal/mol. The Tm in data set [2] is 28 °C.
Turning to GGAATTCGAAAGAACTCC (((.(((....))).))), in data set [1], the folding enthalpy is -28.1 kcal/mol. The Tm in data set [2] was determined as 36.4 °C.
For GGAATTGGAAACAATTTC (.(((((....))))).), in that order: -32.8 kcal/mol and 39.5 °C.
Turning to GGACAAACGAAAGTTTCC (((..(((....)))))), in data set [1], the folding enthalpy is -9.9 kcal/mol. Further, the Tm in data set [2] worked out at 25.4 °C.
For GGACAACCGAAAGGTTCC (((..(((....)))))), in that order: -10.9 kcal/mol and 29.4 °C.
For GGACAACGAAAGTTATCC (((.(((....))).))), in that order: -29.4 kcal/mol and 40 °C.
For GGACAACGAAAGTTTCC (((.(((....)))))), in that order: -20.1 kcal/mol and 38.3 °C.
With GGACACGAAAGTGAGTCC ((((((....)))..))), the folding enthalpy in data set [1] was -21 kcal/mol. In data set [2], the Tm turned out to be 44.8 °C.
Regarding GGACACGAAAGTGATTCC ((((((....)))..))), the folding enthalpy in data set [1] is -14.7 kcal/mol. In addition, the Tm in data set [2] turned out to be 31.7 °C.
The like results for GGACACGAAAGTGCGTCC ((((((....)))..))) were, in that order, -18.2 kcal/mol and 40.5 °C.
The like results for GGACACGAAAGTGGCTCC ((((((....)))..))) were, in that order, -11.8 kcal/mol and 49 °C.
Consider GGACACGAAAGTGTGTCC ((((((....)))..))), for which the folding enthalpy in data set [1] is -30.6 kcal/mol. The Tm in data set [2] turned out to be 55.5 °C.
The like results for GGACAGACGAAAGTCTCC (((..(((....)))))) were, in that order, -10.2 kcal/mol and 30.4 °C.
On to GGACATGGAAACATGTTC (.(((((....))))).), for which the folding enthalpy in data set [1] was -27.6 kcal/mol. Moreover, in data set [2], the Tm is 47.4 °C.
The like results for GGACCAGGAAACTGGTTC (.(((((....))))).) were, in that order, -24.6 kcal/mol and 51.8 °C.
In the case of GGACCCCCGAAAGGGTCC (((..(((....)))))), the folding enthalpy in data set [1] was -34.8 kcal/mol. In data set [2], the Tm amounted to 62.1 °C.
For GGACCCCGAAAGGGTTCC (((.(((....))).))), in that order: -23.2 kcal/mol and 52.5 °C.
The like results for GGACCCGAAAGGGAATCC ((((((....)))..))) were, in that order, -16.7 kcal/mol and 34.6 °C.
In the case of GGACCCGAAAGGGACTCC ((((((....)))..))), the folding enthalpy in data set [1] was -13 kcal/mol. Besides, the Tm in data set [2] was determined as 54 °C.
For GGACCCGAAAGGGCATCC ((((((....)))..))), the folding enthalpy in data set [1] was -11.7 kcal/mol. Also, the Tm in data set [2] stood at 34.2 °C.
As for GGACCCGAAAGGGGCTCC ((((((....)))..))), the folding enthalpy in data set [1] is -9.41 kcal/mol. Further, the Tm in data set [2] was 56.5 °C.
For GGACCCGGAAACGGACCC ((..(((....)))..)), in that order: -13.8 kcal/mol and 32.7 °C.
Turning to GGACCGCCGAAAGGCTCC (((..(((....)))))), in data set [1], the folding enthalpy was -10 kcal/mol. Moreover, in data set [2], the Tm came out at 32.2 °C.
For GGACCTGAAAAGGTCC ((((((....)))))), in that order: -34.4 kcal/mol and 68.2 °C.
The like results for GGACGACGAAAGTCCTCC (((.(((....))).))) were, in that order, -19.4 kcal/mol and 45.4 °C.
For GGACGAGGAAACTCATCC (((.(((....))).))), in that order: -27.4 kcal/mol and 36.7 °C.
Turning to GGACGAGGAAACTCGCCC ((.((((....)))).)), the folding enthalpy in data set [1] was -23.3 kcal/mol. Also, the Tm in data set [2] is 51.7 °C.
For GGACGCACGAAAGTGTCC (((..(((....)))))), in that order: -21.4 kcal/mol and 47 °C.
Consider GGACGCCGAAAGGCTCC (((.(((....)))))), for which the folding enthalpy in data set [1] was -19.7 kcal/mol. The Tm in data set [2] was 54.3 °C.
On to GGACGCCGAAAGGCTTCC (((.(((....))).))), for which the folding enthalpy in data set [1] is -23.4 kcal/mol. In data set [2], the Tm was determined as 53.8 °C.
On to GGACGCGAAAGCGGATCC ((((((....)))..))), for which, in data set [1], the folding enthalpy was -12.3 kcal/mol. In data set [2], the Tm was found to be 47.5 °C.
GGACGCGAAAGCGGCTCC ((((((....)))..))): in data set [1], the folding enthalpy is -8.87 kcal/mol. Further, the Tm in data set [2] is 58 °C.
For the sequence GGACGGAAACGTCC (((((....))))), the folding enthalpy in data set [1] is -31.9 kcal/mol. Further, the Tm in data set [2] came to 66.4 °C.
For GGACGGACGAAAGTCTCC (((..(((....)))))), in that order: -13.2 kcal/mol and 30.5 °C.
For GGACGGGGAAACCCATCC (((.(((....))).))), in that order: -27.6 kcal/mol and 41.7 °C.
As for GGACGGGGAAACCCGTTC (.(((((....))))).), the folding enthalpy in data set [1] was -21.4 kcal/mol. Moreover, the Tm in data set [2] amounted to 56.1 °C.
GGACGTCGAAAGACTCC (((.(((....)))))): the folding enthalpy in data set [1] is -23.8 kcal/mol. The Tm in data set [2] was determined as 51.2 °C.
With GGACGTGGAAACGCGTCC (((((.(....).))))), the folding enthalpy in data set [1] was -45.2 kcal/mol. The Tm in data set [2] worked out at 61.9 °C.
For GGACGTGGAAACGTGTCC ((((..(....)..)))), in that order: -19.9 kcal/mol and 44.3 °C.
Regarding GGACTAGGAAACTGGTCC ((((.((....)).)))), the folding enthalpy in data set [1] was -41.6 kcal/mol. Further, the Tm in data set [2] is 50.9 °C.
For GGACTCCCGAAAGGGTCC (((..(((....)))))), in that order: -16.8 kcal/mol and 45.3 °C.
As to GGACTCCGAAAGGATTCC (((.(((....))).))), the folding enthalpy in data set [1] was -30.2 kcal/mol. The Tm in data set [2] stood at 47 °C.
For GGACTCGAAAGAGAATCC ((((((....)))..))), in that order: -12.6 kcal/mol and 28.8 °C.
On to GGACTCGAAAGAGCTCC ((((((....))).))), for which the folding enthalpy in data set [1] was -26 kcal/mol. Moreover, the Tm in data set [2] was 45 °C.
For GGACTCGAAAGAGGGTCC ((((((....)))..))), in that order: -21 kcal/mol and 43.9 °C.
With GGACTCGAAAGAGTGTCC ((((((....)))..))), in data set [1], the folding enthalpy was -16.9 kcal/mol. For the same sequence, in data set [2], the Tm was found to be 40.7 °C.
For GGACTCGGAAACGAGCCC ((.((((....)))).)), in that order: -34.7 kcal/mol and 53.5 °C.
Regarding GGACTCTCGAAAGAGTCC (((..(((....)))))), in data set [1], the folding enthalpy is -42.7 kcal/mol. Further, the Tm in data set [2] is 60.9 °C.
The like results for GGACTGCGAAAGCACTCC (((.(((....))).))) were, in that order, -8.91 kcal/mol and 38.9 °C.
Turning to GGACTTCCGAAAGGATCC (((..(((....)))))), in data set [1], the folding enthalpy is -12.7 kcal/mol. Besides, in data set [2], the Tm worked out at 29.1 °C.
Regarding GGACTTGGAAACAGGTCC ((((.((....)).)))), the folding enthalpy in data set [1] is -46.5 kcal/mol. The Tm in data set [2] stood at 49.4 °C.
For GGAGAACGAAAGTTATCC (((.(((....))).))), in that order: -37.2 kcal/mol and 51.6 °C.
Regarding GGAGAACGAAAGTTTTCC (((.(((....))).))), the folding enthalpy in data set [1] was -29.2 kcal/mol. Besides, the Tm in data set [2] was 47.4 °C.
The like results for GGAGAAGCGAAAGCTTCC (((..(((....)))))) were, in that order, -9.26 kcal/mol and 42.7 °C.
Turning to GGAGAAGGAAACTTCTCC (((((((....))))))), in data set [1], the folding enthalpy was -43.1 kcal/mol. In addition, the Tm in data set [2] was found to be 57.7 °C.
For GGAGAAGGAAACTTCTTC (.(((((....))))).), the folding enthalpy in data set [1] is -23.1 kcal/mol. For the same sequence, the Tm in data set [2] is 36.7 °C.
For the sequence GGAGACACGAAAGTGTCC (((..(((....)))))), the folding enthalpy in data set [1] was -8.97 kcal/mol. The Tm in data set [2] was 44.1 °C.
The like results for GGAGACCCGAAAGGGTCC (((..(((....)))))) were, in that order, -7.91 kcal/mol and 47.6 °C.
For GGAGACCGAAAGGTATCC (((.(((....))).))), the folding enthalpy in data set [1] is -41.4 kcal/mol. In addition, in data set [2], the Tm was 61.4 °C.
For GGAGACGAAAGTCAATCC ((((((....)))..))), in that order: -15.1 kcal/mol and 31 °C.
The like results for GGAGACGAAAGTCACTCC ((((((....)))..))) were, in that order, -13.3 kcal/mol and 37.6 °C.
As to GGAGACGAAAGTCATTCC ((((((....)))..))), in data set [1], the folding enthalpy is -12 kcal/mol. For the same sequence, the Tm in data set [2] was 29.6 °C.
The like results for GGAGACGAAAGTCGATCC ((((((....)))..))) were, in that order, -13 kcal/mol and 44 °C.
For GGAGACGCGAAAGCGTCC (((..(((....)))))), in that order: -7.09 kcal/mol and 45.3 °C.
For GGAGACGGAAACGCCTCC ((((.((....)).)))), in that order: -48.4 kcal/mol and 51.4 °C.
Consider GGAGACGGAAACGTCTTC (.(((((....))))).), for which, in data set [1], the folding enthalpy is -17.4 kcal/mol. For the same sequence, the Tm in data set [2] came out at 50.7 °C.
For GGAGATACGAAAGTATCC (((..(((....)))))), in that order: -12.7 kcal/mol and 40.9 °C.
Take GGAGATCCGAAAGGATCC (((..(((....)))))): in data set [1], the folding enthalpy was -9.31 kcal/mol. Besides, the Tm in data set [2] is 42 °C.
With GGAGATCGAAAGATGTCC (((.(((....))).))), the folding enthalpy in data set [1] is -29.5 kcal/mol. The Tm in data set [2] was 50.4 °C.
For GGAGCACGAAAGTGATCC (((.(((....))).))), in that order: -38.3 kcal/mol and 66.2 °C.
For GGAGCACGAAAGTGTCC (((.(((....)))))), in that order: -16.4 kcal/mol and 48.5 °C.
For GGAGCAGGAAACTGCTTC (.(((((....))))).), in that order: -26.4 kcal/mol and 51.7 °C.
Turning to GGAGCAGGAAACTGTTCC (((.(((....))).))), in data set [1], the folding enthalpy was -29.5 kcal/mol. The Tm in data set [2] came to 48 °C.
